# ChEMBL document CHEMBL4689842, “EUbOPEN Chemogenomics Library wave 1” (2021)
# What was measured:
# [1] = tested on: U2OS; assay: Multiplex assay against U2OS; assay type: toxicity, cell-based; conditions: human
# Procedure, shortened: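 Hoechst33342, BioTracker Green Microtubule Cytoskeleton Dye, MitoTracker Red and Annexin V Alexa Fluor 680 were added to live cells at seeding, and imaging on a CQ1 microscope at 37°C and 5% CO2 followed compound addition. Gating by CellPathfinder machine learning separated cells into Hoechst high-intensity objects or normal cells, then normal cells into healthy, pyknosed or fragmented nuclei, then pyknosed cells into mitotic or apoptotic. Per cents of healthy-nucleus cells are reported for the tubulin, mitochondrial-mass and membrane-permeability phenotypes.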
# [2] = tested on: U2OS; assay: Incucyte cell viability with U2OS; assay type: toxicity, cell-based; conditions: human, 10 µM, compound concentration 10 uM; further: filed as whole numbers so only -1 and 0 and 1 occur
# [3] = 12 h, 1 µM, compound concentration 1 uM, replicate 1
# [4] = 12 h, 1 µM, compound concentration 1 uM, replicate 2
# [5] = 12 h, 10 µM, compound concentration 10 uM, replicate 1
# [6] = 12 h, 10 µM, compound concentration 10 uM, replicate 2
# [7] = 24 h, 1 µM, compound concentration 1 uM, replicate 1
# [8] = 24 h, 1 µM, compound concentration 1 uM, replicate 2
# [9] = 24 h, 10 µM, compound concentration 10 uM, replicate 1
# [10] = 24 h, 10 µM, compound concentration 10 uM, replicate 2
# [11] = 48 h, 1 µM, compound concentration 1 uM, replicate 1
# [12] = 48 h, 1 µM, compound concentration 1 uM, replicate 2
# [13] = 48 h, 10 µM, compound concentration 10 uM, replicate 1
# [14] = 48 h, 10 µM, compound concentration 10 uM, replicate 2
smiles,measurement,setting,value
CC(=O)c1cc(-c2cc(C(=O)NC3CC3)ccc2C)c2ncccn12,Population Apoptotic (%),[1]; [3],42%
same,Population Fragmented Nuclei (%),[1]; [3],6%
same,Population Healthy Nuclei (%),[1]; [3],84%
same,Population Hoechst High Intensity Objects (%),[1]; [3],5%
same,Population Membrane Permeable-Phenotype (%),[1]; [3],9%
same,Population Mitochondria Different-Phenotype (%),[1]; [3],8%
same,Population Mitotic Cells (%),[1]; [3],57%
same,Population Normal (%),[1]; [3],94%
same,Population Pyknosed Nuclei (%),[1]; [3],8%
same,Population Tubulin-Different-Phenotype (%),[1]; [3],14%
same,Total Cell Count,[1]; [3],108
same,Population Apoptotic (%),[1]; [4],66%
same,Population Fragmented Nuclei (%),[1]; [4],8%
same,Population Healthy Nuclei (%),[1]; [4],85%
same,Population Hoechst High Intensity Objects (%),[1]; [4],7%
same,Population Membrane Permeable-Phenotype (%),[1]; [4],2%
same,Population Mitochondria Different-Phenotype (%),[1]; [4],7%
same,Population Mitotic Cells (%),[1]; [4],33%
same,Population Normal (%),[1]; [4],92%
same,Population Pyknosed Nuclei (%),[1]; [4],6%
same,Population Tubulin-Different-Phenotype (%),[1]; [4],19%
same,Total Cell Count,[1]; [4],73
same,Population Apoptotic (%),[1]; [5],43%
same,Population Fragmented Nuclei (%),[1]; [5],7%
same,Population Healthy Nuclei (%),[1]; [5],79%
same,Population Hoechst High Intensity Objects (%),[1]; [5],6%
same,Population Membrane Permeable-Phenotype (%),[1]; [5],6%
same,Population Mitochondria Different-Phenotype (%),[1]; [5],9%
same,Population Mitotic Cells (%),[1]; [5],56%
same,Population Normal (%),[1]; [5],93%
same,Population Pyknosed Nuclei (%),[1]; [5],12%
same,Population Tubulin-Different-Phenotype (%),[1]; [5],16%
same,Total Cell Count,[1]; [5],169
same,Population Apoptotic (%),[1]; [6],60%
same,Population Fragmented Nuclei (%),[1]; [6],11%
same,Population Healthy Nuclei (%),[1]; [6],84%
same,Population Hoechst High Intensity Objects (%),[1]; [6],4%
same,Population Membrane Permeable-Phenotype (%),[1]; [6],3%
same,Population Mitochondria Different-Phenotype (%),[1]; [6],8%
same,Population Mitotic Cells (%),[1]; [6],40%
same,Population Normal (%),[1]; [6],95%
same,Population Pyknosed Nuclei (%),[1]; [6],5%
same,Population Tubulin-Different-Phenotype (%),[1]; [6],17%
same,Total Cell Count,[1]; [6],52
same,Population Apoptotic (%),[1]; [7],43%
same,Population Fragmented Nuclei (%),[1]; [7],4%
same,Population Healthy Nuclei (%),[1]; [7],89%
same,Population Hoechst High Intensity Objects (%),[1]; [7],4%
same,Population Membrane Permeable-Phenotype (%),[1]; [7],6%
same,Population Mitochondria Different-Phenotype (%),[1]; [7],5%
same,Population Mitotic Cells (%),[1]; [7],56%
same,Population Normal (%),[1]; [7],96%
same,Population Pyknosed Nuclei (%),[1]; [7],6%
same,Population Tubulin-Different-Phenotype (%),[1]; [7],17%
same,Total Cell Count,[1]; [7],111
same,Population Apoptotic (%),[1]; [8],0%
same,Population Fragmented Nuclei (%),[1]; [8],3%
same,Population Healthy Nuclei (%),[1]; [8],91%
same,Population Membrane Permeable-Phenotype (%),[1]; [8],3%
same,Population Mitochondria Different-Phenotype (%),[1]; [8],9%
same,Population Mitotic Cells (%),[1]; [8],100%
same,Population Normal (%),[1]; [8],95%
same,Population Pyknosed Nuclei (%),[1]; [8],5%
same,Population Tubulin-Different-Phenotype (%),[1]; [8],12%
same,Total Cell Count,[1]; [8],70
same,Population Apoptotic (%),[1]; [9],25%
same,Population Fragmented Nuclei (%),[1]; [9],15%
same,Population Healthy Nuclei (%),[1]; [9],66%
same,Population Hoechst High Intensity Objects (%),[1]; [9],2%
same,Population Membrane Permeable-Phenotype (%),[1]; [9],10%
same,Population Mitochondria Different-Phenotype (%),[1]; [9],5%
same,Population Mitotic Cells (%),[1]; [9],75%
same,Population Normal (%),[1]; [9],97%
same,Population Pyknosed Nuclei (%),[1]; [9],18%
same,Population Tubulin-Different-Phenotype (%),[1]; [9],17%
same,Total Cell Count,[1]; [9],250
same,Population Apoptotic (%),[1]; [10],48%
same,Population Fragmented Nuclei (%),[1]; [10],11%
same,Population Healthy Nuclei (%),[1]; [10],63%
same,Population Membrane Permeable-Phenotype (%),[1]; [10],8%
same,Population Mitochondria Different-Phenotype (%),[1]; [10],12%
same,Population Mitotic Cells (%),[1]; [10],51%
same,Population Pyknosed Nuclei (%),[1]; [10],24%
same,Population Tubulin-Different-Phenotype (%),[1]; [10],18%
same,Total Cell Count,[1]; [10],62
same,Population Apoptotic (%),[1]; [11],47%
same,Population Fragmented Nuclei (%),[1]; [11],3%
same,Population Healthy Nuclei (%),[1]; [11],91%
same,Population Hoechst High Intensity Objects (%),[1]; [11],2%
same,Population Membrane Permeable-Phenotype (%),[1]; [11],3%
same,Population Mitochondria Different-Phenotype (%),[1]; [11],9%
same,Population Mitotic Cells (%),[1]; [11],52%
same,Population Normal (%),[1]; [11],97%
same,Population Pyknosed Nuclei (%),[1]; [11],5%
same,Population Tubulin-Different-Phenotype (%),[1]; [11],21%
same,Total Cell Count,[1]; [11],106
same,Population Apoptotic (%),[1]; [12],16%
same,Population Fragmented Nuclei (%),[1]; [12],2%
same,Population Hoechst High Intensity Objects (%),[1]; [12],3%
same,Population Membrane Permeable-Phenotype (%),[1]; [12],2%
same,Population Mitochondria Different-Phenotype (%),[1]; [12],20%
same,Population Mitotic Cells (%),[1]; [12],83%
same,Population Normal (%),[1]; [12],96%
same,Population Pyknosed Nuclei (%),[1]; [12],6%
same,Population Tubulin-Different-Phenotype (%),[1]; [12],23%
same,Total Cell Count,[1]; [12],67
same,Population Apoptotic (%),[1]; [13],70%
same,Population Fragmented Nuclei (%),[1]; [13],16%
same,Population Healthy Nuclei (%),[1]; [13],60%
same,Population Hoechst High Intensity Objects (%),[1]; [13],7%
same,Population Membrane Permeable-Phenotype (%),[1]; [13],10%
same,Population Mitochondria Different-Phenotype (%),[1]; [13],6%
same,Population Mitotic Cells (%),[1]; [13],30%
same,Population Normal (%),[1]; [13],92%
same,Population Pyknosed Nuclei (%),[1]; [13],22%
same,Population Tubulin-Different-Phenotype (%),[1]; [13],16%
same,Total Cell Count,[1]; [13],381
same,Population Apoptotic (%),[1]; [14],87%
same,Population Fragmented Nuclei (%),[1]; [14],14%
same,Population Healthy Nuclei (%),[1]; [14],73%
same,Population Hoechst High Intensity Objects (%),[1]; [14],4%
same,Population Membrane Permeable-Phenotype (%),[1]; [14],31%
same,Population Mitochondria Different-Phenotype (%),[1]; [14],29%
same,Population Mitotic Cells (%),[1]; [14],12%
same,Population Normal (%),[1]; [14],95%
same,Population Pyknosed Nuclei (%),[1]; [14],11%
same,Population Tubulin-Different-Phenotype (%),[1]; [14],35%
same,Total Cell Count,[1]; [14],93
same,Growth Rate,"[2]; 0 h, replicate number 1, timepoint 0 hours",0
same,Growth Rate,"[2]; 6 h, replicate number 1, timepoint 6 hours",0
same,Growth Rate,"[2]; 12 h, replicate number 1, timepoint 12 hours",0
same,Growth Rate,"[2]; 18 h, replicate number 1, timepoint 18 hours",0
same,Growth Rate,"[2]; 24 h, replicate number 1, timepoint 24 hours",0
